# Measured values published in ChEMBL document CHEMBL4190388, “Discovery and Optimization of Indolyl-Containing 4-Hydroxy-2-Pyridone Type II DNA Topoisomerase Inhibitors Active against Multidrug Resistant Gram-negative Bacteria” (J Med Chem, 2018).
# Columns and labels:
# [1] = Fraction unbound in mouse plasma at 1 uM by equilibrium dialysis method; type: ADME, cell-free
# Mus musculus [2] = test: AUC (0 to 24 hrs) in CD1 mouse plasma at 3 mg/kg, iv by LC-MS/MS analysis; type: ADME, organism-based; design: time < 24 hr, dose 3 mg/kg, route intravenous; conditions: in vivo
# In short: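 CD-1 mice given a single 3 mg/kg iv dose (n = 3) in 3% DMSO/saline; plasma exposure measured.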
# Mus musculus [3] = test: Antibacterial activity against Escherichia coli infected in cyclophosphamide treated neutropenic CD1 mouse septicemia model assessed as mouse survival at 3 mg/kg, iv dosed at 1 hr post infection followed by redosing at 5 hrs post infection measured at 96 hrs post infection relative to control; type: functional
# In short: (§1)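 Female CD-1 mice were made neutropenic with cyclophosphamide ip, 150 mg/kg on day −4 and 100 mg/kg on day −1. […] Compound was given iv in 3% DMSO/saline at 1 and 5 h postinfection, n = 6 per group. Percent survival was scored at 96 h postinfection.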
# Mus musculus [4] = test: Antibacterial activity against Escherichia coli infected in cyclophosphamide treated neutropenic CD1 mouse septicemia model assessed as mouse survival at 1.5 mg/kg, iv dosed at 1 hr post infection followed by redosing at 5 hrs post infection measured at 96 hrs post infection relative to control; type: functional; in short: as §1
# Escherichia coli [5] = test: Antibacterial activity against fluoroquinolone resistant Escherichia coli SKM18 by CLSI M100-S17 protocol based method; type: functional
# Escherichia coli [6] = test: Antibacterial activity against wild type Escherichia coli ATCC 25922 by CLSI M100-S17 protocol based method; type: functional
# Escherichia coli [7] = test: Antibacterial activity against quinolone resistance Escherichia coli isolate ELZ4251 harboring gyrA/parC mutant by CLSI M100-S17 protocol based method; type: functional
# Acinetobacter baumannii [8] = test: Antibacterial activity against wild type Acinetobacter baumannii ATCC BAA-747 by CLSI M100-S17 protocol based method; type: functional
# Acinetobacter baumannii [9] = test: Antibacterial activity against fluoroquinolone resistant Acinetobacter baumannii isolate MMX2240 by CLSI M100-S17 protocol based method; type: functional
# Klebsiella pneumoniae = test: Antibacterial activity against wild type Klebsiella pneumoniae ATCC 35657 by CLSI M100-S17 protocol based method; type: functional
# Escherichia coli [10] = test: Antibacterial activity against wild type Escherichia coli ATCC 25922 in presence of HSA by CLSI M100-S17 protocol based method; type: functional
# Escherichia coli [11] = test: Antibacterial activity against Escherichia coli SKM11 by CLSI M100-S17 protocol based method; type: functional
# Escherichia coli [12] = test: Antibacterial activity against wild type Escherichia coli 1609 by CLSI M100-S17 protocol based method; type: functional
# DNA gyrase subunit A = DNA gyrase subunit A (Escherichia coli K-12, UniProt P0AES4); test: Inhibition of His tagged Escherichia coli ATCC 25922 DNA gyrase A SD-LY mutant expressed in Escherichia coli BL21 (DE3) pLysS cells assessed as reduction in enzyme-mediated supercoiling of relaxed plasmid DNA pNO1 after 30 mins in presence of biotinylated TFO1 by fluorescence assay
# [13] = Inhibition of His tagged Escherichia coli ATCC 25922 DNA gyrase A expressed in Escherichia coli BL21 (DE3) pLysS cells assessed as reduction in enzyme-mediated supercoiling of relaxed plasmid DNA pNO1 after 30 mins in presence of biotinylated TFO1 by fluorescence assay
# [14] = Inhibition of Escherichia coli DNA topoisomerase 4 assessed as reduction in decatenation activity using kinetoplast concatenated DNA as substrate after 30 mins by picogreen dye based fluorescence assay
# Escherichia coli [15] = test: Antibacterial activity against Escherichia coli infected in cyclophosphamide treated neutropenic CD1 mouse septicemia model assessed as mouse survival at 20 mg/kg, iv dosed at 1 hr post infection followed by redosing at 5 hrs post infection measured at 96 hrs post infection relative to control; type: functional; in short: as §1
# Escherichia coli [16] = test: Antibacterial activity against quinolone resistant Escherichia coli by broth microdilution method; type: functional; conditions: Escherichia coli; for MIC: read-out: MIC
# In short: (§2)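 MICs were determined by CLSI broth methods, except that organisms were grown in brain–heart–infusion medium. The panel comprised wild-type and resistant E. coli and A. baumannii strains, including 12 strains whose details are given by reference.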
# Escherichia coli [17] = test: Antibacterial activity against wild type Escherichia coli by broth microdilution method; type: functional; in short: as §2
# Escherichia coli [18] = test: Antibacterial activity against beta-lactam resistant Escherichia coli by broth microdilution method; type: functional; conditions: Escherichia coli; for MIC: read-out: MIC; in short: as §2
# Escherichia coli [19] = test: Antibacterial activity against aminoglycoside resistant Escherichia coli by broth microdilution method; type: functional; conditions: Escherichia coli; for MIC: read-out: MIC; in short: as §2
# Escherichia coli [20] = test: Antibacterial activity against multidrug resistant Escherichia coli by broth microdilution method; type: functional; conditions: Escherichia coli; for MIC: read-out: MIC; in short: as §2
# Acinetobacter baumannii [21] = test: Antibacterial activity against wild type Acinetobacter baumannii by broth microdilution method; type: functional; in short: as §2
# Acinetobacter baumannii [22] = test: Antibacterial activity against aminoglycoside resistant Acinetobacter baumannii by broth microdilution method; type: functional; conditions: Acinetobacter baumannii; for MIC: read-out: MIC; in short: as §2
# Acinetobacter baumannii [23] = test: Antibacterial activity against quinolone resistant Acinetobacter baumannii by broth microdilution method; type: functional; conditions: Acinetobacter baumannii; for MIC: read-out: MIC; in short: as §2
# Acinetobacter baumannii [24] = test: Antibacterial activity against beta-lactam resistant Acinetobacter baumannii by broth microdilution method; type: functional; conditions: Acinetobacter baumannii; for MIC: read-out: MIC; in short: as §2
# Acinetobacter baumannii [25] = test: Antibacterial activity against carbapenem resistant Acinetobacter baumannii by broth microdilution method; type: functional; conditions: Acinetobacter baumannii; for MIC: read-out: MIC; in short: as §2
# Acinetobacter baumannii [26] = test: Antibacterial activity against multidrug resistant Acinetobacter baumannii by broth microdilution method; type: functional; conditions: Acinetobacter baumannii; for MIC: read-out: MIC; in short: as §2
# Escherichia coli [27] = test: Bactericidal activity against wild type Escherichia coli ATCC 25922 assessed as reduction of bacterial load after 24 hrs by time kill assay; type: functional, organism-based
# Acinetobacter baumannii [28] = test: Bactericidal activity against wild type Acinetobacter baumannii ATCC BAA-747 assessed as reduction of bacterial load after 24 hrs by time kill assay; type: functional, organism-based
# Escherichia coli [29] = test: Bactericidal activity against wild type Escherichia coli ATCC 25922 assessed as reduction of bacterial load at 0.25 to 8 times MIC after 2 hrs by time kill assay; type: functional
# Acinetobacter baumannii [30] = test: Bactericidal activity against wild type Acinetobacter baumannii ATCC BAA-747 assessed as reduction of bacterial load at 0.25 to 4 times MIC after 2 hrs by time kill assay; type: functional
# Escherichia coli [31] = test: Selectivity ratio of MIC for wild type Escherichia coli ATCC 25922 in presence of HSA to MIC for wild type Escherichia coli ATCC 25922; type: functional
# Mus musculus [32] = test: Terminal half life in CD1 mouse plasma at 10 mg/kg, iv by LC-MS/MS analysis; type: ADME, organism-based; conditions: in vivo
# Mus musculus [33] = test: AUC (0 to 24 hrs) in CD1 mouse plasma at 10 mg/kg, iv by LC-MS/MS analysis; type: ADME, organism-based; design: time < 24 hr, dose 10 mg/kg, route intravenous; conditions: in vivo
# In short: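 CD-1 mice given a single 10 mg/kg iv dose (n = 3), in either 10% DMSO plus 1% Tween 80 in pH 8.0 phosphate buffer or 20% (2-hydroxypropyl)-β-cyclodextrin in pH 4.0 citrate buffer; plasma exposure measured.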
# Mus musculus [34] = test: Volume of distribution at steady state in CD1 mouse plasma at 10 mg/kg, iv by LC-MS/MS analysis; type: ADME, organism-based; conditions: in vivo
# [35] = Oral bioavailability in CD1 mouse plasma by LC-MS/MS analysis; type: ADME, organism-based
# DNA gyrase subunit A, sequence (P0AES4 2-875 limits assumed): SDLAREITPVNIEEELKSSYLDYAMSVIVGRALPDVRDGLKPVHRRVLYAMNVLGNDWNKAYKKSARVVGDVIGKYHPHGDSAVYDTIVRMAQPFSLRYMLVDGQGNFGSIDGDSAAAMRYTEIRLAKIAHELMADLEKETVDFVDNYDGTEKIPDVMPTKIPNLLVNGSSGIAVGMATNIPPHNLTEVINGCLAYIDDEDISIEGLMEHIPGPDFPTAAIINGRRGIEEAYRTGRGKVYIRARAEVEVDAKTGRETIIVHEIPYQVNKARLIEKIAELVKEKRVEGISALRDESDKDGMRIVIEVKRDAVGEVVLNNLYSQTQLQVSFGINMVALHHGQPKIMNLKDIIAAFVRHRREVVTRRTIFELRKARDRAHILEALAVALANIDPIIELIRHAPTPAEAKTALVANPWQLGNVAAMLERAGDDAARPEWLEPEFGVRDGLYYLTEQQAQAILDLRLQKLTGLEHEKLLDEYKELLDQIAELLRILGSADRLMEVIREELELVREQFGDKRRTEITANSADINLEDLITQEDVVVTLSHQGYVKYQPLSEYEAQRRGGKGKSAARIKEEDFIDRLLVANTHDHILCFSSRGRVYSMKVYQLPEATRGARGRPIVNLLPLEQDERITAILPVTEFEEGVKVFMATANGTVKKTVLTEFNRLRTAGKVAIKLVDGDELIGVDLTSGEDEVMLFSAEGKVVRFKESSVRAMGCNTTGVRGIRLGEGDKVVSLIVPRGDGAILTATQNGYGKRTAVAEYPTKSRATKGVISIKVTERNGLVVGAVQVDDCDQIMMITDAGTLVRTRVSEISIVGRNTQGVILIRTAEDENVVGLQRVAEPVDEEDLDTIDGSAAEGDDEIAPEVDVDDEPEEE
structure (smiles),measurement,setting,value
COc1c(N2C[C@@H]3CCCN[C@@H]3C2)c(F)cc2c(=O)c(C(=O)O)cn(C3CC3)c12 [MOXIFLOXACIN],Fu,[1],0.8
same,AUC,Mus musculus [2],640 ng·h/mL
same,survival at 3 mg/kg,Mus musculus [3],100%
same,survival at 1.5 mg/kg,Mus musculus [4],83%
CCNCc1cc2cc3c(cc2n1C)CCCc1c-3[nH]c(=O)c(C(=O)O)c1O,MIC,Escherichia coli [5],0.39 µg/mL
same,MIC,Escherichia coli [6],0.39 µg/mL
same,MIC,Escherichia coli [7],1.6 µg/mL
same,MIC,Acinetobacter baumannii [8],0.78 µg/mL
same,MIC,Acinetobacter baumannii [9],1.6 µg/mL
same,MIC,Klebsiella pneumoniae,0.78 µg/mL
same,MIC,Escherichia coli [10],6.3 µg/mL
same,MIC,Escherichia coli [11],1.6 µg/mL
same,MIC,Escherichia coli [12],1.6 µg/mL
same,IC50,DNA gyrase subunit A,760 nM
same,IC50,[13],56 to 100 nM
same,IC50,[14],2900 nM
same,Fu,[1],0.17
same,survival at 20 mg/kg,Escherichia coli [15],83%
same,MIC50,Escherichia coli [16],1 µg/mL
same,MIC90,Escherichia coli [16],1 µg/mL
same,MIC,Escherichia coli [16],0.25 to 1 µg/mL
same,MIC50,Escherichia coli [17],1 µg/mL
same,MIC90,Escherichia coli [17],1 µg/mL
same,MIC50,Escherichia coli [18],1 µg/mL
same,MIC90,Escherichia coli [18],1 µg/mL
same,MIC,Escherichia coli [18],0.25 to 1 µg/mL
same,MIC50,Escherichia coli [19],1 µg/mL
same,MIC90,Escherichia coli [19],1 µg/mL
same,MIC,Escherichia coli [19],0.25 to 1 µg/mL
same,MIC50,Escherichia coli [20],1 µg/mL
same,MIC90,Escherichia coli [20],1 µg/mL
same,MIC,Escherichia coli [20],0.25 to 1 µg/mL
same,MIC50,Acinetobacter baumannii [21],2 µg/mL
same,MIC90,Acinetobacter baumannii [21],16 µg/mL
same,MIC50,Acinetobacter baumannii [22],2 µg/mL
same,MIC90,Acinetobacter baumannii [22],16 µg/mL
same,MIC,Acinetobacter baumannii [22],0.25 to 32 µg/mL
same,MIC50,Acinetobacter baumannii [23],2 µg/mL
same,MIC90,Acinetobacter baumannii [23],16 µg/mL
same,MIC,Acinetobacter baumannii [23],0.25 to 32 µg/mL
same,MIC50,Acinetobacter baumannii [24],2 µg/mL
same,MIC90,Acinetobacter baumannii [24],16 µg/mL
same,MIC,Acinetobacter baumannii [24],0.25 to 32 µg/mL
same,MIC50,Acinetobacter baumannii [25],2 µg/mL
same,MIC90,Acinetobacter baumannii [25],16 µg/mL
same,MIC,Acinetobacter baumannii [25],0.25 to 32 µg/mL
same,MIC50,Acinetobacter baumannii [26],2 µg/mL
same,MIC90,Acinetobacter baumannii [26],16 µg/mL
same,MIC,Acinetobacter baumannii [26],0.25 to 32 µg/mL
CCc1c(-c2ccc3c(c2)cc(CN2CCC2)n3C)[nH]c(=O)c(C(=O)O)c1O,MIC,Escherichia coli [5],1.6 µg/mL
same,MIC,Escherichia coli [6],0.39 µg/mL
same,MIC,Escherichia coli [7],1.6 µg/mL
same,MIC,Acinetobacter baumannii [8],0.39 µg/mL
same,MIC,Acinetobacter baumannii [9],6.3 µg/mL
same,MIC,Klebsiella pneumoniae,0.78 µg/mL
same,MIC,Escherichia coli [10],1.6 µg/mL
same,Activity,Escherichia coli [27],Dose-dependent effect
same,Activity,Acinetobacter baumannii [28],Dose-dependent effect
same,Activity,Escherichia coli [29],3 log10CFU
same,Activity,Acinetobacter baumannii [30],2 log10CFU
CC(C)NCc1cc2cc3c(cc2n1C)CCCc1c-3[nH]c(=O)c(C(=O)O)c1O,MIC,Escherichia coli [5],0.39 µg/mL
same,MIC,Escherichia coli [6],0.78 µg/mL
same,MIC,Escherichia coli [7],1.6 µg/mL
same,MIC,Acinetobacter baumannii [8],0.78 µg/mL
same,MIC,Acinetobacter baumannii [9],0.78 µg/mL
same,MIC,Klebsiella pneumoniae,0.78 µg/mL
same,MIC,Escherichia coli [10],3.1 µg/mL
same,Ratio,Escherichia coli [31],4 - 16
same,beta t1/2,Mus musculus [32],11 h
same,AUC,Mus musculus [33],1810 ng·h/mL
same,Vdss,Mus musculus [34],69 L/kg
same,bioavailability,[35],44%
same,Fu,[1],0.16
same,survival at 20 mg/kg,Escherichia coli [15],83%
same,MIC50,Escherichia coli [16],0.5 µg/mL
same,MIC90,Escherichia coli [16],1 µg/mL
same,MIC,Escherichia coli [16],0.25 to 1 µg/mL
same,MIC50,Escherichia coli [17],0.5 µg/mL
same,MIC90,Escherichia coli [17],1 µg/mL
same,MIC50,Escherichia coli [18],0.5 µg/mL
same,MIC90,Escherichia coli [18],1 µg/mL
same,MIC,Escherichia coli [18],0.25 to 1 µg/mL
same,MIC50,Escherichia coli [19],0.5 µg/mL
same,MIC90,Escherichia coli [19],1 µg/mL
same,MIC,Escherichia coli [19],0.25 to 1 µg/mL
same,MIC50,Escherichia coli [20],0.5 µg/mL
same,MIC90,Escherichia coli [20],1 µg/mL
same,MIC,Escherichia coli [20],0.25 to 1 µg/mL
same,MIC50,Acinetobacter baumannii [21],2 µg/mL
same,MIC90,Acinetobacter baumannii [21],16 µg/mL
same,MIC50,Acinetobacter baumannii [22],2 µg/mL
same,MIC90,Acinetobacter baumannii [22],16 µg/mL
same,MIC,Acinetobacter baumannii [22],0.25 to 32 µg/mL
same,MIC50,Acinetobacter baumannii [23],2 µg/mL
same,MIC90,Acinetobacter baumannii [23],16 µg/mL
same,MIC,Acinetobacter baumannii [23],0.25 to 32 µg/mL
same,MIC50,Acinetobacter baumannii [24],2 µg/mL
same,MIC90,Acinetobacter baumannii [24],16 µg/mL
same,MIC,Acinetobacter baumannii [24],0.25 to 32 µg/mL
same,MIC50,Acinetobacter baumannii [25],2 µg/mL
same,MIC90,Acinetobacter baumannii [25],16 µg/mL
same,MIC,Acinetobacter baumannii [25],0.25 to 32 µg/mL
same,MIC50,Acinetobacter baumannii [26],2 µg/mL
same,MIC90,Acinetobacter baumannii [26],16 µg/mL
same,MIC,Acinetobacter baumannii [26],0.25 to 32 µg/mL
O=C(O)c1cn(C2CC2)c2cc(N3CCNCC3)c(F)cc2c1=O [CIPROFLOXACIN],IC50,[13],190 nM
same,Activity,Escherichia coli [27],Dose-dependent effect
same,Activity,Acinetobacter baumannii [28],Dose-dependent effect
